Test results taken from ChEMBL document CHEMBL3045704, “Biflavonoids isolated from Selaginella lepidophylla inhibit photosynthesis in spinach chloroplasts” (J Agric Food Chem, 2008).
pIC50: −log10 of the molar value. Active and inactive are the calls of the source. The rule behind the calls is not given here.

Experiments:
[1] = biological target: T1, Photosystem I iron-sulfur center (Spinacia oleracea) (UniProt P10098); experiment: Inhibition of photosystem I in Spinacia oleracea (spinach) leaves intact chloroplasts assessed as electron transport flow from DCPIP to MV at 200 uM; design: scale not given: the % may be the effect or the level left
T1 sequence (whole entry): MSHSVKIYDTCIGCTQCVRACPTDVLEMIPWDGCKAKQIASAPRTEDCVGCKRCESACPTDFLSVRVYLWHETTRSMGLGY
How it was run: (§1)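 Uncoupled PSI flow, reduced DCPIP to MV, in basal electron transport medium (3 mL). Additions: 10 µM DCMU, 100 µM DCPIP, 300 µM ascorbate and 6 mM NH4Cl. O2 uptake was monitored with a Clark electrode.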

[2] = biological target: T1, Photosystem I iron-sulfur center (Spinacia oleracea); experiment: Inhibition of photosystem I in Spinacia oleracea (spinach) leaves intact chloroplasts assessed as electron transport flow from TMQH2 to MV at 200 uM; design: scale not given: the % may be the effect or the level left
How it was run: (§2)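 Electron flow from TMQH2 to MV was determined polarographically with a Clark electrode in basal electron transport medium.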

[3] = biological target: T1, Photosystem I iron-sulfur center (Spinacia oleracea); experiment: Inhibition of photosystem I in Spinacia oleracea (spinach) leaves intact chloroplasts assessed as electron transport flow from TMQH2 to MV at 100 uM; design: scale not given: the % may be the effect or the level left; how it was run: as §2
[4] = biological target: T1, Photosystem I iron-sulfur center (Spinacia oleracea); experiment: Inhibition of photosystem I in Spinacia oleracea (spinach) leaves intact chloroplasts assessed as electron transport flow from DCPIP to MV at 300 uM; design: scale not given: the % may be the effect or the level left; how it was run: as §1
[5] = biological target: T1, Photosystem I iron-sulfur center (Spinacia oleracea); experiment: Inhibition of photosystem I in Spinacia oleracea (spinach) leaves intact chloroplasts assessed as electron transport flow from DCPIP to MV at 100 uM; design: scale not given: the % may be the effect or the level left; how it was run: as §1
Spinacia oleracea [6] = experiment: Inhibition of thylakoid membrane bound Magnesium-transporting Mg2+ ATPase in Spinacia oleracea (spinach) leaves chloroplasts assessed as enzyme activity at 300 uM; design: scale not given: the % may be the effect or the level left
How it was run: (§3)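 Chloroplasts were ground in 350 mM sorbitol, 5 mM ascorbate and 20 mM MES pH 6.5, centrifuged 3000g for 60 s, washed, and resuspended in 35 mM HEPES pH 7.6. Light-triggered thylakoid-bound Mg2+-ATPase was assayed via released Pi (Sumner method), expressed as µM P/mg Chl/h and as % of control. Tested at 100–300 µM, or NH4Cl at 1–6 mM.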

Spinacia oleracea [7] = experiment: Inhibition of thylakoid membrane bound Magnesium-transporting Mg2+ ATPase in Spinacia oleracea (spinach) leaves chloroplasts assessed as enzyme activity at 100 uM; design: scale not given: the % may be the effect or the level left; how it was run: as §3
[8] = biological target: Photosystem II protein D1 (Spinacia oleracea) (UniProt P69560); experiment: Inhibition of photosystem II in Spinacia oleracea (spinach) leaves intact chloroplasts assessed as electron transport flow from H2O to DCPIP at 300 uM; design: scale not given: the % may be the effect or the level left
How it was run: (§4)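 Uncoupled PSII, water to DCPIP, was followed as DCPIP-supported O2 evolution on a Clark electrode. Medium: basal electron transport medium with 1 µM DBMIB, 100 µM DCPIP, 300 µM K3[Fe(CN)6] and 6 mM NH4Cl, without MV. I50 values were calculated.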

[9] = biological target: T1, Photosystem I iron-sulfur center (Spinacia oleracea); experiment: Inhibition of photosystem I in Spinacia oleracea (spinach) leaves intact chloroplasts assessed as electron transport flow from TMQH2 to MV at 300 uM; design: scale not given: the % may be the effect or the level left; how it was run: as §2
Spinacia oleracea [10] = experiment: Inhibition of ATP synthesis in Spinacia oleracea (spinach) leaves intact chloroplasts; format: functional; details: read-out: I50
Spinacia oleracea [11] = experiment: Inhibition of uncoupled electron transport flow in Spinacia oleracea (spinach) leaves intact chloroplasts at 300 uM; format: functional
[12] = biological target: Photosystem II protein D1 (Spinacia oleracea) (UniProt P69560); experiment: Inhibition of photosystem II in Spinacia oleracea (spinach) leaves intact chloroplasts assessed as electron transport flow from H2O to DCPIP at 100 uM; design: scale not given: the % may be the effect or the level left; how it was run: as §4
[13] = biological target: Photosystem II protein D1 (Spinacia oleracea) (UniProt P69560); experiment: Inhibition of photosystem II in Spinacia oleracea (spinach) leaves intact chloroplasts assessed as electron transport flow from H2O to DCPIP at 200 uM; design: scale not given: the % may be the effect or the level left; how it was run: as §4
Spinacia oleracea [14] = experiment: Inhibition of thylakoid membrane bound Magnesium-transporting Mg2+ ATPase in Spinacia oleracea (spinach) leaves chloroplasts assessed as enzyme activity at 200 uM; design: scale not given: the % may be the effect or the level left; how it was run: as §3
Spinacia oleracea [15] = experiment: Increase in chlorophyll a fluorescence in freshly lysed Spinacia oleracea (spinach) leaves chloroplasts at 10 uM
Spinacia oleracea [16] = experiment: Inhibition of thylakoid membrane bound Magnesium-transporting Mg2+ ATPase in Spinacia oleracea (spinach) leaves chloroplasts assessed as enzyme activity at 1 mM; design: scale not given: the % may be the effect or the level left; how it was run: as §3
Spinacia oleracea [17] = experiment: Inhibition of thylakoid membrane bound Magnesium-transporting Mg2+ ATPase in Spinacia oleracea (spinach) leaves chloroplasts assessed as enzyme activity at 6 mM; design: scale not given: the % may be the effect or the level left; how it was run: as §3
Spinacia oleracea [18] = experiment: Inhibition of thylakoid membrane bound Magnesium-transporting Mg2+ ATPase in Spinacia oleracea (spinach) leaves chloroplasts assessed as enzyme activity at 3 mM; design: scale not given: the % may be the effect or the level left; how it was run: as §3
[19] = biological target: T1, Photosystem I iron-sulfur center (Spinacia oleracea); experiment: Inhibition of photosystem I in Spinacia oleracea (spinach) leaves intact chloroplasts assessed as electron transport flow from DCPIP to MV at 50 uM; design: scale not given: the % may be the effect or the level left; how it was run: as §1
[20] = biological target: T1, Photosystem I iron-sulfur center (Spinacia oleracea); experiment: Inhibition of photosystem I in Spinacia oleracea (spinach) leaves intact chloroplasts assessed as electron transport flow from TMQH2 to MV at 50 uM; design: scale not given: the % may be the effect or the level left; how it was run: as §2
[21] = biological target: Photosystem II protein D1 (Spinacia oleracea) (UniProt P69560); experiment: Inhibition of photosystem II in Spinacia oleracea (spinach) leaves intact chloroplasts assessed as electron transport flow from H2O to DCPIP at 50 uM; design: scale not given: the % may be the effect or the level left; how it was run: as §4
[22] = biological target: T1, Photosystem I iron-sulfur center (Spinacia oleracea); experiment: Inhibition of photosystem I in Spinacia oleracea (spinach) leaves chloroplasts assessed as effect on partial reaction from PMS reduced with ascorbate to MV using KCN treated thylakoids
How it was run: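 Chloroplasts were held in basal medium with 30 mM KCN for 60 min at 4 °C in the dark to release plastocyanin. They were then diluted in sucrose/30 mM HEPES-NaOH pH 7.2/2 mM MgCl2, centrifuged 5000g for 2 min and resuspended. Flow from 100 µM PMS/300 µM ascorbate to MV was assayed in basal medium plus 1 µM DBMIB.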

[23] = biological target: Photosystem II protein D1 (Spinacia oleracea) (UniProt P69560); experiment: Inhibition of photosystem II in Spinacia oleracea (spinach) leaves intact chloroplasts assessed as electron transport flow from DPC to DCPIP at 100 uM; design: scale not given: the % may be the effect or the level left
How it was run: (§5)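 Thylakoids (45 µg Chl) were pretreated with 0.8 M Tris pH 8.0 for 30 min at 4 °C, centrifuged 5000g for 2 min and resuspended in reaction medium. Electron flow from DPC to DCPIP was read spectrophotometrically at 600 nm, with DCPIP reduction quantified by its molar extinction coefficient. I50 values were calculated.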

Spinacia oleracea [24] = experiment: Inhibition of uncoupled electron transport flow in Spinacia oleracea (spinach) leaves intact chloroplasts; format: functional; details: read-out: I50
Spinacia oleracea [25] = experiment: Inhibition of basal electron transport flow in Spinacia oleracea (spinach) leaves intact chloroplasts at 88 uM; format: functional
[26] = biological target: Photosystem II protein D1 (Spinacia oleracea) (UniProt P69560); experiment: Inhibition of photosystem II in freshly lysed Spinacia oleracea (spinach) leaves chloroplasts assessed as induction of loss of reactions centers capacity to capture excitons at 300 to 900 uM
How it was run: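 JIP-test on Chl a fluorescence transients of freshly lysed spinach chloroplasts, dark-adapted 5 min at 20 µg/mL Chl. Measured at room temperature with a Handy PEA at 300, 600 and 900 µM. Parameters such as […] VJ were derived from the curves and expressed relative to control (%). Results are the average of three replicates.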

[27] = biological target: Photosystem II protein D1 (Spinacia oleracea) (UniProt P69560); experiment: Inhibition of photosystem II in Spinacia oleracea (spinach) leaves intact chloroplasts assessed as electron transport flow from H2O to SiMo at 100 uM; design: scale not given: the % may be the effect or the level left
How it was run: (§6)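 Uncoupled partial PSII reaction, water to silicomolybdate, measured by Clark electrode O2 evolution. Basal medium (sorbitol/KCl/MgCl2/KCN/30 mM tricine pH 8) was supplemented with 200 µM SiMo, 10 µM DCMU and 6 mM NH4Cl, without MV. I50 values were calculated.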

[28] = biological target: Photosystem II protein D1 (Spinacia oleracea) (UniProt P69560); experiment: Inhibition of photosystem II in Spinacia oleracea (spinach) leaves intact chloroplasts assessed as electron transport flow from DPC to DCPIP at 300 uM; design: scale not given: the % may be the effect or the level left; how it was run: as §5
[29] = biological target: Photosystem II protein D1 (Spinacia oleracea) (UniProt P69560); experiment: Inhibition of photosystem II in Spinacia oleracea (spinach) leaves intact chloroplasts assessed as electron transport flow from H2O to SiMo at 300 uM; design: scale not given: the % may be the effect or the level left; how it was run: as §6
[30] = biological target: Photosystem II protein D1 (Spinacia oleracea) (UniProt P69560); experiment: Inhibition of photosystem II in Spinacia oleracea (spinach) leaves intact chloroplasts assessed as electron transport flow from DPC to DCPIP at 200 uM; design: scale not given: the % may be the effect or the level left; how it was run: as §5
[31] = biological target: Photosystem II protein D1 (Spinacia oleracea) (UniProt P69560); experiment: Inhibition of photosystem II in Spinacia oleracea (spinach) leaves intact chloroplasts assessed as electron transport flow from H2O to SiMo at 200 uM; design: scale not given: the % may be the effect or the level left; how it was run: as §6

| SMILES | Activity [1] | Activity [2] | Activity [3] | Activity [4] | Activity [5] | Activity (Spinacia oleracea [6]) | Activity (Spinacia oleracea [7]) | Activity [8] | Activity [9] | pIC50 (Spinacia oleracea [10]) | Inhibition % (Spinacia oleracea [11]) | Activity [12] | Activity [13] | Activity (Spinacia oleracea [14]) | further results |
| --- | --- | --- | --- | --- | --- | --- | --- | --- | --- | --- | --- | --- | --- | --- | --- |
| COc1cc(O)cc2c1C(=O)CC(c1ccc(O)c(-c3c(O)cc4oc(-c5ccc(O)cc5)cc(=O)c4c3O)c1)O2 (stereo not drawn) | 100% | 100% | 100% | 100% | 100% | 20% | 63% | 100% | 100% | 4.10 | 25% | 100% | 100% | 44% |  |
| CN(C)C(=O)Nc1ccc(Cl)c(Cl)c1 |  |  |  |  |  |  |  |  |  |  |  |  |  |  | Activity (Spinacia oleracea [15]): Active |
| Cl.N |  |  |  |  |  |  |  |  |  |  |  |  |  |  | Activity (Spinacia oleracea [16]): 206%; Activity (Spinacia oleracea [17]): 124%; Activity (Spinacia oleracea [18]): 240% |
| O=C1CC(c2ccc(O)c(-c3c(O)cc4oc(-c5ccc(O)cc5)cc(=O)c4c3O)c2)Oc2cc(O)cc(O)c21 (stereo not drawn) [2,3-DIHYDROROBUSTAFLAVONE] | 71% | 74% | 98% | 71% | 74% | 34% | 53% | 100% | 72% | 4.41 | 32% | 100% | 100% | 47% | Activity [19]: 96%; Activity [20]: 100%; Activity [21]: 100%; inhibition [22]: inactive |
| O=c1cc(-c2ccc(O)c(-c3c(O)cc4oc(-c5ccc(O)cc5)cc(=O)c4c3O)c2)oc2cc(O)cc(O)c12 [ROBUSTAFLAVONE] | 100% | 100% | 100% | 100% | 100% | 76% | 76% | 29% | 100% | 4.36 |  | 57% | 43% | 76% | Activity [23]: 89%; pIC50 (Spinacia oleracea [24]): 4.06; inhibition (Spinacia oleracea [25]): 22%; inhibition [26]: Active; Activity [27]: 100%; Activity [28]: 9%; Activity [29]: 50%; Activity [30]: 35%; Activity [31]: 50% |
